Each block holds one compound with its values, some of them ahead of it.
Assays:
[1] = target: T1, Indoleamine 2,3-dioxygenase 1 (Homo sapiens, UniProt P14902); assay: Inhibition of human IDO1 expressed in Escherichia coli Rosetta measured after 1 hr by microplate reader analysis
[2] = target: T1, Indoleamine 2,3-dioxygenase 1; assay: Inhibition of IDO in human HeLa cells using tryptophan as substrate measured after 48 hrs in presence of INF gamma microplate reader analysis; format: cell-based
[3] = target: Tryptophan 2,3-dioxygenase (Homo sapiens, UniProt P48775); assay: Inhibition of human TDO expressed in Escherichia coli Rosetta measured after 1 hr microplate reader analysis
Sequence of Tryptophan 2,3-dioxygenase (P48775 whole entry): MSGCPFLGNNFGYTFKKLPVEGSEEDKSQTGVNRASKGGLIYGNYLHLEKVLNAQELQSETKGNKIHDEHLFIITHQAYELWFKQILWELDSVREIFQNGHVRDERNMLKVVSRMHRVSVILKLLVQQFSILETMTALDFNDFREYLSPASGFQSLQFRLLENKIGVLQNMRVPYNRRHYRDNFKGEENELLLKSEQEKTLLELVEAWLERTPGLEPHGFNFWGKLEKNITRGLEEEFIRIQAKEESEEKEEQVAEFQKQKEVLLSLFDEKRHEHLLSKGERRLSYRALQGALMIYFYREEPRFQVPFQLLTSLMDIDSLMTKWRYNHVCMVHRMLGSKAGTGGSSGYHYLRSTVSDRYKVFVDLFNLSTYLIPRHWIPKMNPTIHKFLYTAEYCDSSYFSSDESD

[4] = Cmax in C57BL/6 mouse at 10 mg/kg via oral gavage measured upto 24 hrs; format: ADME, organism-based; set-up: dose 10 mg/kg, route oral; details: in vivo
MC-38 [5] = assay: Synergistic antitumour activity against MC38 cells xenografted in humanized PD1 transgenic mouse assessed as tumour growth inhibition at 20 to 50 mg/kg, po bid for 14 days pretreated with SHR-1210 at 5 mg/kg, ip qod for 8 days by digital caliper method relative to control
[6] = Protein binding in human plasma measured after 4 hrs by rapid equilibrium dialysis; format: ADME, cell-free; details: read-out: PPB (converted)
[7] = Half-life in Beagle dog at 2 mg/kg via oral gavage measured upto 24 hrs; format: ADME, organism-based, Canis lupus familiaris; details: in vivo
[8] = AUC in Sprague-Dawley rat at 10 mg/kg via oral gavage measured upto 24 hrs; format: ADME, organism-based; set-up: time < 24 hr, dose 10 mg/kg, route oral; details: in vivo
[9] = Oral bioavailability in Sprague-Dawley rat at 10 mg/kg measured upto 24 hrs; format: ADME, organism-based; details: in vivo
MC-38 [10] = assay: Antitumour activity against MC38 cells xenografted in humanized PD1 transgenic mouse assessed as tumour growth inhibition at 20 mg/kg, po bid for 14 days by digital caliper method relative to control; format: functional; details: MC-38, po, 336 h, read-out: TGI
Summary of the method: (§1)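 MC38 tumors implanted in hPD1 transgenic mice. Compound given orally at 20 or 50 mg/kg, bid × 14. Tumor growth inhibition (TGI) was calculated against control. Body weight was monitored.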

[11] = Oral bioavailability in Beagle dog at 2 mg/kg measured upto 24 hrs; format: ADME, organism-based, Canis lupus familiaris; details: in vivo
[12] = Half-life in human liver microsomes; format: ADME, Microsome
[13] = AUC in C57BL/6 mouse at 10 mg/kg via oral gavage measured upto 24 hrs; format: ADME, organism-based; set-up: time < 24 hr, dose 10 mg/kg, route oral; details: in vivo
[14] = Protein binding in mouse plasma measured after 2 to 6 hrs by rapid equilibrium dialysis; format: ADME, cell-free; details: read-out: PPB (converted)
[15] = AUC in Beagle dog at 2 mg/kg via oral gavage measured upto 24 hrs; format: ADME, organism-based, Canis lupus familiaris; set-up: time < 24 hr, dose 2 mg/kg, route oral; details: in vivo
[16] = Oral bioavailability in C57BL/6 mouse at 10 mg/kg measured upto 24 hrs; format: ADME, organism-based; details: in vivo
Mus musculus = assay: Reduction in plasma kynurenine levels in C57BL/6 mouse at 100 mg/kg, s.d ig measured after 2 hrs relative to control; format: ADME, organism-based; set-up: scale not given: the % may be the effect or the level left; details: in vivo, po
[17] = Protein binding in dog plasma measured after 2 to 6 hrs by rapid equilibrium dialysis; format: ADME, cell-free, Canis lupus familiaris; details: read-out: PPB (converted)
[18] = Half-life in C57BL/6 mouse at 10 mg/kg via oral gavage measured upto 24 hrs; format: ADME, organism-based; details: in vivo
[19] = Half-life in Sprague-Dawley rat at 10 mg/kg via oral gavage measured upto 24 hrs; format: ADME, organism-based; details: in vivo
[20] = Cmax in Sprague-Dawley rat at 10 mg/kg via oral gavage measured upto 24 hrs; format: ADME, organism-based; set-up: dose 10 mg/kg, route oral; details: in vivo
MC-38 [21] = assay: Antitumour activity against MC38 cells xenografted in humanized PD1 transgenic mouse assessed as tumour growth inhibition at 50 mg/kg, po bid for 14 days by digital caliper method relative to control; format: functional; details: MC-38, po, 336 h, read-out: TGI; summary of the method: as §1
[22] = Cmax in Beagle dog at 2 mg/kg via oral gavage measured upto 24 hrs; format: ADME, organism-based, Canis lupus familiaris; set-up: dose 2 mg/kg, route oral; details: in vivo
[23] = Half-life in rat liver microsomes; format: ADME, Microsome

T1 sequence (P14902 whole entry): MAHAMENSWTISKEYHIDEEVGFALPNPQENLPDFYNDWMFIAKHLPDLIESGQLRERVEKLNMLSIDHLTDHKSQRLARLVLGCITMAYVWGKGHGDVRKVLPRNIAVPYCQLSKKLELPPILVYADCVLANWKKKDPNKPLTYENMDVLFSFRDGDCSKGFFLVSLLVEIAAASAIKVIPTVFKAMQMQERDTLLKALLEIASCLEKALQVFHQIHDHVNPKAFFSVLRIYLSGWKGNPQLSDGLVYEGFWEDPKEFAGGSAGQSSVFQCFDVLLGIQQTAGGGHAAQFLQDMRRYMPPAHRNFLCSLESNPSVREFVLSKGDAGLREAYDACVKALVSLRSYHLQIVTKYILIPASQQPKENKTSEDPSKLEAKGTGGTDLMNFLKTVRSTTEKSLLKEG

Compound: Fc1cccc2c1C(C1CCN(c3ccc(N4CCOCC4)cc3)CC1)n1cncc1-2 (stereo not drawn)
IC50 [1]: 358 nM
IC50 [2]: 1710 nM
IC50 [3]: 1030 nM

Compound: Fc1cccc2c1C(C1CCN(c3nccs3)CC1)n1cncc1-2 (stereo not drawn)
IC50 [1]: 297 nM
IC50 [2]: 571 nM
IC50 [3]: 586 nM

Compound: Fc1cccc2c1C(C1CCNCC1)n1cncc1-2 (stereo not drawn)
IC50 [1]: > 10000 nM
IC50 [3]: > 10000 nM

Compound: Fc1cccc2c1C(C1CCN(c3ccccc3)CC1)n1cncc1-2 (stereo not drawn)
IC50 [2]: 544 nM

Compound: Cn1cc(-c2cnc(N3CCC(C4c5c(F)cccc5-c5cncn54)CC3)nc2)cn1 (stereo not drawn)
IC50 [1]: 113 nM
IC50 [2]: 324 nM
IC50 [3]: 579 nM

Compound: Cn1cc(-c2ccc(N3CCC([C@H]4c5c(F)cccc5-c5cncn54)CC3)cc2)cn1
Cmax [4]: 3600 ng/mL
TGI (MC-38 [5]): >90%
fraction unbound at 4 h [6]: 0.003
half-life [7]: 6.49 h
AUC at 24 h [8]: 6130 ng·h/mL
bioavailability [9]: 60.3%
inhibition in vivo at 20 mg/kg (MC-38 [10]): 39%
bioavailability [11]: 27.3%
half-life [12]: 2.45 h
AUC at 24 h [13]: 29100 ng·h/mL
fraction unbound [14]: 0.004
AUC at 24 h [15]: 1340 ng·h/mL
bioavailability [16]: 59.6%
Activity (Mus musculus): 57%
fraction unbound [17]: 0.008
half-life [18]: 4.55 h
half-life [19]: 1.22 h
Cmax [20]: 1850 ng/mL
inhibition in vivo at 50 mg/kg (MC-38 [21]): 78%
Cmax [22]: 166 ng/mL
half-life [23]: 2.37 h

Compound: Cn1ccc2ccc(N3CCC(C4c5c(F)cccc5-c5cncn54)CC3)cc21 (stereo not drawn)
IC50 [1]: 27 nM
IC50 [2]: 203 nM
IC50 [3]: 376 nM

Compound: Fc1cccc2c1C(Cc1ccccc1)n1cncc1-2 (stereo not drawn)
IC50 [1]: 2730 nM
IC50 [3]: 793 nM

Compound: Cn1cc(-c2cccc(N3CCC(C4c5c(F)cccc5-c5cncn54)CC3)c2)cn1 (stereo not drawn)
IC50 [3]: 639 nM

Compound: O=C(c1ccccc1)N1CCC(C2c3c(F)cccc3-c3cncn32)CC1 (stereo not drawn)
IC50 [1]: 3560 nM
IC50 [3]: 1270 nM

Further compounds by falling IC50 [3], results first:

IC50 [1]: 2740 nM
IC50 [3]: 374 nM
Compound: Fc1cccc2c1C(c1ccccc1)n1cncc1-2 (stereo not drawn)

IC50 [1]: 33 nM
IC50 [2]: 280 nM
IC50 [3]: 353 nM
Compound: Fc1cccc2c1C(C1CCN(c3ccc(-c4ccncc4)cc3)CC1)n1cncc1-2 (stereo not drawn)

IC50 [3]: 247 nM
Compound: O[C@H](C[C@H]1c2c(F)cccc2-c2cncn21)[C@H]1CC[C@H](O)CC1 [NAVOXIMOD]

IC50 [1]: 20 nM
IC50 [2]: 691 nM
IC50 [3]: 226 nM
Compound: Cc1cc(-c2cnn(C)c2)ccc1N1CCC(C2c3c(F)cccc3-c3cncn32)CC1 (stereo not drawn)

IC50 [1]: 19 nM
IC50 [2]: 440 nM
IC50 [3]: 195 nM
Compound: Fc1cccc2c1C(C1CCN(c3nc4ccccc4s3)CC1)n1cncc1-2 (stereo not drawn)

IC50 [1]: 969 nM
IC50 [2]: 5340 nM
IC50 [3]: 189 nM
Compound: Fc1cccc2c1C(C1CCOCC1)n1cncc1-2 (stereo not drawn)

IC50 [1]: 70 nM
IC50 [2]: 240 nM
IC50 [3]: 183 nM
Compound: Fc1cccc2c1C(C1CCN(c3ccc(-c4cccnc4)cc3)CC1)n1cncc1-2 (stereo not drawn)

IC50 [1]: 14 nM
IC50 [2]: 121 nM
IC50 [3]: 114 nM
Compound: Cc1cc(N2CCC(C3c4c(F)cccc4-c4cncn43)CC2)ccc1-c1cnn(C)c1 (stereo not drawn)

IC50 [1]: 764 nM
IC50 [2]: 1240 nM
IC50 [3]: 95 nM
Compound: Fc1cccc2c1C(C1CCCC1)n1cncc1-2 (stereo not drawn)

IC50 [1]: 108 nM
IC50 [2]: 568 nM
IC50 [3]: 85 nM
Compound: Fc1cccc2c1C(C1CCCCC1)n1cncc1-2 (stereo not drawn)

— ChEMBL document CHEMBL4359827 (ACS Med Chem Lett, 2019)
